# Laboratory results from paper PMC5826771 (Molecular pharmaceutics, 2017).
# Where a SMILES comes first, the peptide text is derived from it. [ ]: non-standard residue; d: D form. Sar = CNCC(=O)O
# Assays:
# hPepT1 [1] = molecular target: T1, hPepT1 (Homo sapiens, UniProt P46059); assay type: cell-based
# T1 sequence (P46059 1-708): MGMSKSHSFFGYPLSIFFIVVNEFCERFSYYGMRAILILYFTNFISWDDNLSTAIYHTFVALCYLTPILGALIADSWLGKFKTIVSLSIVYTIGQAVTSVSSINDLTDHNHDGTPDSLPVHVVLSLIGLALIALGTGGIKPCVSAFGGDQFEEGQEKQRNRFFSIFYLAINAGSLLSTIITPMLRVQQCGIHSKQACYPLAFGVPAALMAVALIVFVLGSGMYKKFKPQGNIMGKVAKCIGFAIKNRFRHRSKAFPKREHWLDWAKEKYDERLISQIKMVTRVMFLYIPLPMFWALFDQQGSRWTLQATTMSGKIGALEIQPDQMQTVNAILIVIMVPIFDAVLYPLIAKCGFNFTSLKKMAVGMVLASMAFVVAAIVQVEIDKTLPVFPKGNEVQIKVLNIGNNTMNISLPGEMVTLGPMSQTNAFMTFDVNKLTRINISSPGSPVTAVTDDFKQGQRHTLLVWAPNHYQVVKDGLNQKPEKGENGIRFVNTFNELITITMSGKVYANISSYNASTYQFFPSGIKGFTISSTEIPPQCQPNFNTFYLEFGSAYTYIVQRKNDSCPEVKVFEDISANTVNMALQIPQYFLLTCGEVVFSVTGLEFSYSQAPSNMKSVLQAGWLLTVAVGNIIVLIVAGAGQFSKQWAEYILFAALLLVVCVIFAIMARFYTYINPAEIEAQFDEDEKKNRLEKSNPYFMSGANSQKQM
# hPepT1 [2] = molecular target: T1, hPepT1; assay type: cell-based; details: hPepT1-expressing oocytes; for induction of inward current (in words): pH 6.0, voltage clamp −50 mV
# Summary of the method: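 Stage V–VI X. laevis oocytes were collagenase-treated, defolliculated, held at 18 °C in modified Barth's medium with gentamicin, and injected with 50 ng hPepT1 cRNA, with water-injected controls. TEVC clamped at −50 mV under pH 7.5 buffer, then NaCl buffer pH 6.0 ± test compound to steady state, then washout. Induced current = steady-state difference, expressed relative to 1 mM or 250 µM glycylsarcosine currents.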
# hPepT1 [3] = molecular target: T1, hPepT1; details: cited from earlier work
Structure (SMILES),IC50 (hPepT1 [1]),induction of inward current (in words) (hPepT1 [2]),identified as hPepT1 inhibitor (hPepT1 [3]),"induced inward current (hPepT1 [2]; 1 mM, buffer pH 6.0, clamped at −50 mV)"
COC(=O)[C@H](Cc1ccccc1)NC(=O)[C@@H](N)CC(=O)O [aspartame] (H-Asp-Phe-OMe),3.9 mM,induced significant inward currents,inhibitor,
CN(CC(=O)O)C(=O)CN [glycylsarcosine] (H-Gly-[Sar]-OH),,,,300–400 nA
"Nc1ccc(CC(=O)O)cc1 [4-amino PA, 4-amino phenyl acetic acid]",,induced significant inward currents,,
